The values below come from ChEMBL document CHEMBL4011605, “N-Piperonyl substitution on aminoquinoline-pyrimidine hybrids: Effect on the antiplasmodial potency” (Eur J Med Chem, 2017).

Activity calls are given as the source filed them. The rule behind the calls is not given here.

The subject of series [1] is Plasmodium falciparum. In words: Antiplasmodial activity against chloroquine-sensitive Plasmodium falciparum D6 infected in red blood cells after 72 hrs by Malstat reagent based LDH assay. As to conditions: D6, 72 h. It counts as functional, cell-based.
Series [2] relates to Plasmodium falciparum. In words: Antiplasmodial activity against chloroquine-resistant Plasmodium falciparum W2 infected in red blood cells after 72 hrs by Malstat reagent based LDH assay. The format is functional, cell-based. As to conditions: W2, 72 h.
The subject of series [3] is Vero. In words: Cytotoxicity against African green monkey Vero cells up to 9 uM. Particulars: chlorocebus sabaeus. The format is cell-based.
Series [4] can be described thus: Selectivity index, ratio of IC50 for African green monkey Vero cells to IC50 for chloroquine-sensitive Plasmodium falciparum D6. It counts as toxicity. Particulars: read-out: Ratio IC50. The gist of the method:
(§1)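 Selectivity index is the ratio of the VERO cytotoxicity IC50 to the antiplasmodial IC50 for the strain named. VERO cells were tested up to a highest concentration of 9 µM.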

Series [5] is described as follows: Selectivity index, ratio of IC50 for African green monkey Vero cells to IC50 for chloroquine-resistant Plasmodium falciparum W2. Particulars: read-out: Ratio IC50. It counts as toxicity. The essentials:
as §1

Series [6] deals with Heme. Description: Binding affinity to monomeric heme (unknown origin) assessed as decrease in intensity of soret band at 0.5 to 70 uM at pH 5.4 and 7.4 by titration based UV-vis spectrophotometric analysis. The gist of the method: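 Hemin stock (1.0 mM in DMSO, kept at 4 °C in the dark) is diluted daily to 10 µM monomeric heme in 0.02 M HEPES pH 7.4 or 0.02 M MES pH 5.4. Drug comes from a 1.0 mM DMSO stock and is titrated at 0.5–70 µM. After each addition the sample is mixed and the Soret band at 402 nm is read.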

The subject of series [7] is Heme. Description: Binding affinity to monomeric heme (unknown origin) assessed as mole fraction of compound required to show 1:1 stoichiometry for heme-compound complex at pH 5.4 to 7.4 by Job's plot method. The essentials:
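Binding stoichiometry with monomeric heme is found by Job's continuous variation. Total drug plus heme is held at 10 µM, at pH 7.4 (HEPES) and at pH 5.4 (MES), with heme from a DMSO hemin stock. Absorbance is plotted against drug mole fraction.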

Series [8] deals with mu-oxodimeric heme. In words: Binding affinity to mu-oxodimeric heme (unknown origin) in aqueous NaOH solution at 0.5 to 70 uM at pH 5.8 by titration-based UV-vis spectrophotometric analysis. The essentials: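 µ-Oxodimeric heme: hemin chloride is dissolved to 1.0 mM in 0.1 M aqueous NaOH with 30 min sonication, then diluted to 10 µM in 20 mM phosphate pH 5.8. Aliquots of a 1.0 mM drug stock are added stepwise (0.5–70 µM), and absorbance at 362 nm is recorded.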

The subject of series [9] is mu-oxodimeric heme. In words: Binding affinity to mu-oxodimeric heme (unknown origin) in aqueous NaOH solution assessed as 1:1 stoichiometry for heme-compound complex at 10 uM at pH 5.8 by Job's plot method.
Series [10] concerns Plasmodium falciparum. Description: Potency index, ratio of chloroquine IC50 to compound IC50 for chloroquine-resistant Plasmodium falciparum W2. It counts as functional.
In series [11] the test system is Vero. In words: Cytotoxicity against African green monkey Vero cells. Particulars: chlorocebus sabaeus. It counts as cell-based. The essentials: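 VERO (mammalian) cells were exposed to compounds up to a highest tested concentration of 9 µM. Cytotoxicity was expressed as IC50.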

Broadly, the IC50 is the concentration needed to halve the response being measured. In the case of `Cc1cc(N2CCCCC2)nc(N(CCCNc2ccnc3cc(Cl)ccc23)Cc2ccc3c(c2)OCO3)n1`, the half-maximal inhibitory concentration (IC50) in [1] was found to be 150 nM; in [2], 360 nM. The Activity entry in [3] was “Non-Toxic”. Moreover, the selectivity ratio is over 57.2 in [4] and over 24.2 in series [5].
On to `CCN1CCN(c2nc(C)cc(N(CCNc3ccnc4cc(Cl)ccc34)Cc3ccc4c(c3)OCO4)n2)CC1`, for which the IC50 was 20 nM in series [1] and 50 nM in [2]. Further, the Activity entry in series [3] was “Non-Toxic”; in [7], 0.5 molar ratio. Moreover, the selectivity ratio in [4] is over 243; in series [5], over 60.4. In addition, the result in series [6], in series [8] and in [9] was Active. In [10], the “Ratio IC50” value was found to be 8.
As for `Cc1cc(N(CCNc2ccnc3cc(Cl)ccc23)Cc2ccc3c(c2)OCO3)nc(N2CCCC2)n1`, the IC50 in series [1] is 40 nM; in [2] it was 100 nM. For the same compound, the Activity entry in series [3] is listed as “Non-Toxic”. The selectivity ratio in series [4] and in series [5] was over 243 throughout.
As for `Cc1cc(N2CCCCC2)nc(N(CCNc2ccnc3cc(Cl)ccc23)Cc2ccc3c(c2)OCO3)n1`, the IC50 in series [1] was 170 nM; in series [2], under 430 nM. In addition, the Activity result in series [3] is “Non-Toxic”. Besides, the selectivity ratio is over 53.6 in [4] and over 15.9 in series [5].
`Clc1ccc2c(NCCNCc3ccc4c(c3)OCO4)ccnc2c1`: the half-inhibitory concentration (IC50) in series [1] came out at 30 nM; in [2] it was 50 nM. For the same compound, in series [3], the Activity entry is “Non-Toxic”. For the same compound, the selectivity ratio was over 243 in series [4] and over 54.3 in series [5]. For the same compound, the “Ratio IC50” value in [10] was determined as 8.
`Cc1cc(N(CCCNc2ccnc3cc(Cl)ccc23)Cc2ccc3c(c2)OCO3)nc(Cl)n1`: the IC50 in [1] turned out to be 460 nM; in series [2], 1140 nM. For the same compound, in series [3], the Activity entry is reported as “Non-Toxic”. For the same compound, the figures for the selectivity ratio in series [4] and in series [5] were over 20.9 and over 8.4, respectively.
Regarding `Cc1cc(N(CCNc2ccnc3cc(Cl)ccc23)Cc2ccc3c(c2)OCO3)nc(N2CCCCC2)n1`, the IC50 in [1] is 50 nM; in series [2], 290 nM. Also, the Activity result in series [3] was “Non-Toxic”. Besides, the selectivity ratio was over 174 in series [4] and over 30.5 in series [5].
Turning to `Cc1cc(Cl)nc(N(CCCNc2ccnc3cc(Cl)ccc23)Cc2ccc3c(c2)OCO3)n1`, the IC50 amounted to 1110 nM in series [1] and 5160 nM in [2]. For the same compound, the Activity entry in series [3] is “Non-Toxic”. Also, the selectivity ratio in [4] was over 8.6; in [5], over 1.9.
On to `Cc1cc(N(CCNc2ccnc3cc(Cl)ccc23)Cc2ccc3c(c2)OCO3)nc(Cl)n1`, for which the 50% inhibitory concentration (IC50) in series [1] came out at 590 nM; in [2], 780 nM. In addition, the Activity result in series [3] is recorded as “Non-Toxic”. Further, the values for the selectivity ratio in series [4] and in series [5] were over 16.8 and over 12.3, respectively.
Take `CCN(CC)CCCC(C)Nc1ccnc2cc(Cl)ccc12` (stereo not drawn) [CHLOROQUINE]: the Activity entry in series [3] is listed as “Non-Toxic”.
With `Cc1cc(N2CCOCC2)nc(N(CCCNc2ccnc3cc(Cl)ccc23)Cc2ccc3c(c2)OCO3)n1`, the IC50 in series [1] came to 130 nM; in [2], 930 nM; in series [11], 8680 nM. Moreover, the selectivity ratio in series [4] amounted to 67; in [5], 9.4.
Consider `CCN1CCN(c2nc(C)cc(N(CCCNc3ccnc4cc(Cl)ccc34)Cc3ccc4c(c3)OCO4)n2)CC1`, for which the IC50 turned out to be 40 nM in series [1] and 170 nM in [2]. The Activity result in series [3] is “Non-Toxic”. Besides, the selectivity ratio in series [4] was over 194; in series [5] it was over 47.6. Besides, the “Ratio IC50” value in [10] is given as 2 - 5.
As for `Cc1cc(Cl)nc(N(CCNc2ccnc3cc(Cl)ccc23)Cc2ccc3c(c2)OCO3)n1`, the IC50 was determined as 480 nM in [1] and 1010 nM in series [2]. Moreover, in series [3], the Activity result is “Non-Toxic”. For the same compound, the results for the selectivity ratio in [4] and in series [5] were over 20.5 and over 9.8, respectively.
For `Cc1cc(N2CCCC2)nc(N(CCNc2ccnc3cc(Cl)ccc23)Cc2ccc3c(c2)OCO3)n1`, in that order: 150 nM, 930 nM, “Non-Toxic”, over 59.2 and over 9.8.
As to `CCN1CCN(c2cc(C)nc(N(CCNc3ccnc4cc(Cl)ccc34)Cc3ccc4c(c3)OCO4)n2)CC1`, the IC50 in series [1] was found to be 30 nM; in series [2], 140 nM. For the same compound, the Activity result in series [3] is given as “Non-Toxic”. The results for the selectivity ratio in series [4] and in series [5] were over 239 and over 60.4, respectively. In addition, in series [10], the “Ratio IC50” value is given as 2 - 5.
For `Cc1cc(N(CCCNc2ccnc3cc(Cl)ccc23)Cc2ccc3c(c2)OCO3)nc(N2CCOCC2)n1`, the half-maximal inhibitory concentration (IC50) amounted to 150 nM in [1] and 910 nM in series [2]. Also, the Activity result in [3] is listed as “Non-Toxic”. Further, the selectivity ratio was over 60 in [4] and over 9.5 in series [5].
`CCN1CCN(c2cc(C)nc(N(CCCNc3ccnc4cc(Cl)ccc34)Cc3ccc4c(c3)OCO4)n2)CC1`: the IC50 in series [1] is 120 nM; in series [2], 220 nM. Also, in series [3], the Activity entry is recorded as “Non-Toxic”. Besides, the figures for the selectivity ratio in series [4] and in series [5] were over 71.1 and over 37.9, respectively. Further, in series [10], the “Ratio IC50” value is on record as 2 - 5.
With `Cc1cc(N2CCOCC2)nc(N(CCNc2ccnc3cc(Cl)ccc23)Cc2ccc3c(c2)OCO3)n1`, the concentration for half-maximal inhibition (IC50) was found to be 130 nM in series [1], 810 nM in [2] and 6860 nM in series [11]. The selectivity ratio in series [4] came to 51.4; in series [5], 8.5.
Consider `Cc1cc(N(CCCNc2ccnc3cc(Cl)ccc23)Cc2ccc3c(c2)OCO3)nc(N2CCCC2)n1`, for which the results for the concentration for half-maximal inhibition (IC50) in series [1] and in series [2] were 50 nM and 90 nM, respectively. In addition, the Activity entry in series [3] is given as “Non-Toxic”. The selectivity ratio in series [4] was over 192; in [5], over 96.9. For the same compound, the “Ratio IC50” value in series [10] is given as 2 - 5.
As to `Cc1cc(N2CCCC2)nc(N(CCCNc2ccnc3cc(Cl)ccc23)Cc2ccc3c(c2)OCO3)n1`, the IC50 in series [1] was 120 nM; in series [2] it was 590 nM. Besides, the Activity result in series [3] is reported as “Non-Toxic”. Moreover, the selectivity ratio was over 76.7 in series [4] and over 15.1 in [5].
With `Clc1ccc2c(NCCCNCc3ccc4c(c3)OCO4)ccnc2c1`, the values for the IC50 in [1] and in [2] were 40 nM and 100 nM, respectively. Moreover, the Activity result in series [3] is “Non-Toxic”. Moreover, the selectivity ratio in series [4] was over 243; in [5], over 84.5. Also, the “Ratio IC50” value in [10] is 2 - 5.
For the compound `Cc1cc(N(CCCNc2ccnc3cc(Cl)ccc23)Cc2ccc3c(c2)OCO3)nc(N2CCCCC2)n1`, the half-maximal inhibitory concentration (IC50) stood at 150 nM in series [1] and 990 nM in [2]. The Activity entry in series [3] is listed as “Non-Toxic”. For the same compound, the selectivity ratio in series [4] is over 59.8; in series [5], over 8.8.
Consider `Cc1cc(N(CCNc2ccnc3cc(Cl)ccc23)Cc2ccc3c(c2)OCO3)nc(N2CCOCC2)n1`, for which the results for the IC50 in series [1] and in [2] were 50 nM and 220 nM, respectively. In addition, the Activity result in series [3] is “Non-Toxic”. Also, the selectivity ratio in series [4] was over 243; in series [5], over 66.8. Moreover, in [10], the “Ratio IC50” value is 2 - 5.
